{"source": "paper PMC5362268", "about": "(Cell, 2017)", "key": {"KRAS^G12D-GppNHp": {"biological_target": "KRAS^G12D-GppNHp (Homo sapiens, UniProt P01116, G12D)", "assay": "Microscale thermophoresis", "type": "binding", "conditions": "selectivity panel", "method_in_brief": "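To strip endogenous nucleotide, KRAS G12D (250 μM) in 25 mM HEPES, 100 mM NaCl, 20 mM EDTA and 1 mM GppNHp was shaken at 220 rpm, 30 °C, before MST.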"}, "GDP complex of KRAS^G12D": {"biological_target": "GDP complex of KRAS^G12D (Homo sapiens, UniProt P01116, G12D)", "assay": "MST, GDP-bound KRAS^G12D", "type": "binding", "conditions": "compared with GppNHp-bound KRAS^G12D"}, "KRAS^G12D D38A": {"biological_target": "KRAS^G12D D38A (Homo sapiens, UniProt P01116, D38A/G12D)", "assay": "MST, D38A point mutant", "type": "binding", "conditions": "compared with KRAS^G12D"}, "KRAS^G12D I36N": {"biological_target": "KRAS^G12D I36N (Homo sapiens, UniProt P01116, G12D/I36N)", "assay": "MST, I36N point mutant", "type": "binding", "conditions": "compared with KRAS^G12D"}, "KRAS^wt": {"biological_target": "KRAS^wt (Homo sapiens, UniProt P01116)", "assay": "MST with RAS GTPases", "type": "binding", "conditions": "selectivity panel, GppNHp-loaded"}, "HRAS^wt": {"biological_target": "HRAS^wt (Homo sapiens, UniProt P01112)", "sequence (P01112 whole entry)": "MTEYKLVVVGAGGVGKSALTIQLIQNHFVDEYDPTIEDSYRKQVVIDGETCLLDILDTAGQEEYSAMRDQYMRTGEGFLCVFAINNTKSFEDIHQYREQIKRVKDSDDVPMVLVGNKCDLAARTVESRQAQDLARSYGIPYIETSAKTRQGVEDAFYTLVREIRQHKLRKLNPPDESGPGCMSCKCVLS", "assay": "MST with RAS GTPases", "type": "binding", "conditions": "selectivity panel, GppNHp-loaded"}, "NRAS^wt": {"biological_target": "NRAS^wt (Homo sapiens, UniProt P01111)", "sequence (P01111 whole entry)": "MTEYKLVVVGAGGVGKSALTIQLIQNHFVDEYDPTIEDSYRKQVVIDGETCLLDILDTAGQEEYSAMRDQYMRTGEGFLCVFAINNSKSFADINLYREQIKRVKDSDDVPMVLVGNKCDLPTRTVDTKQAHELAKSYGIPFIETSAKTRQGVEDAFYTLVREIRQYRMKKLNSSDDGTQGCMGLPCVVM", "assay": "MST with RAS GTPases", "type": "binding", "conditions": "selectivity panel, GppNHp-loaded"}, "DLD-1 cells": {"test_system": "DLD-1 cells", "assay": "Pan-RAS siRNA knockdown and viability", "type": "cell-based, human", "conditions": "24 h", "method_in_brief": "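DLD-1 cells reverse-transfected in 6-well plates with siRNA pools against HRAS, KRAS and NRAS, or a non-targeting pool. Cells then re-suspended in serum-free RPMI and seeded at 10,000 cells/well in 384-well plates overnight. Dilution series added from 10× stocks in serum-free Opti-mem; 24 h incubation; viability by CellTiter-Glo.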"}, "[1]": {"test_system": "BRAF^V600E-CAAX-expressing MEF cells", "assay": "Viability assay in mouse embryo fibroblasts", "type": "cell-based"}, "[2]": {"test_system": "Kras^lox/lox, Hras^−/−, Nras^−/− RERTn^ert/ert MEFs", "assay": "MEF cell number after treatment", "type": "cell-based, mouse", "conditions": "6-well, 24 h treatment", "method_in_brief": "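6-well format: 200,000 cells/well seeded 16 h beforehand. Medium replaced with medium containing test compound (from 10 mM DMSO stocks) at indicated concentrations. After 24 h, cells trypsinized and counted by Trypan Blue exclusion (Vi-Cell).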"}, "HT-1080 cells": {"test_system": "HT-1080 cells", "assay": "Caspase 3/7 activation assay", "type": "cell-based, human", "conditions": "24 h; compared with staurosporine", "method_in_brief": "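HT-1080 cells seeded at 1,000 cells/well in 384-well plates. After 16 h, test compound was added as a dilution series, made from 50 mM DMSO stocks and transferred into assay wells at 1:5 dilution.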"}, "[3]": {"test_system": "HT-1080 cells (NRAS^Q61K)", "assay": "Lethality with PI3K and BRAF overexpression", "type": "cell-based, human", "conditions": "24 h, 6-well format", "method_in_brief": "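HT-1080 cells were retrovirally transduced using Phoenix-AMPHO supernatant, 0.45 µm filtered and added twice 4 h apart. After 48 h they were re-seeded under puromycin (2 μg/mL) for 6 d, and expression was checked by qPCR. Cells at 100,000/well in 6-well plates were treated 24 h, trypsinized, and viability read by Trypan blue exclusion (Vi-Cell).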"}, "[4]": {"test_system": "MDA-MB-231 cell line (KRAS^G13D)", "assay": "Multicellular tumor spheroids", "type": "cell-based, human", "conditions": "low-adherence plates, 72 h"}, "[5]": {"test_system": "pERK and pAKT in BRAF-CAAX-containing MEFs", "assay": "Western blots of mouse embryo fibroblasts", "type": "cell-based", "conditions": "compared with Kras MEFs", "method_in_brief": "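MEFs seeded at 0.25 million/well in DMEM with Glutamax, 10% heat-inactivated FBS and P/S. Serum-starved 24 h, then given test compound in serum-free medium; EGF 10 ng/ml for 15 min where indicated. Band intensities background-subtracted; pERK and pAKT expressed as (phospho/tubulin)/(total/tubulin) and normalised to DMSO.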"}, "[6]": {"assay": "Microsomal stability assay", "type": "in vitro ADME", "conditions": "human, over 120 minutes", "method_in_brief": "(§1)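 Liver microsomes incubated in 100 mM phosphate buffer, pH 7.4, supplemented with an NADPH-regenerating system (solutions A and B).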"}, "[7]": {"assay": "Microsomal stability assay", "type": "in vitro ADME", "conditions": "mouse, over 120 minutes", "method_in_brief": "as §1"}, "[8]": {"assay": "Pharmacokinetic analysis in mice", "type": "in vivo, mouse", "conditions": "20 mg/kg, plasma", "method_in_brief": "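Plasma flash-frozen in liquid nitrogen, stored at −80 °C, and assayed by UPLC-MS-MS. Plasma from six untreated mice used for calibration and matrix correction. AUCINF calculated from t = 0 to infinity using calculated half-life and last measured concentration.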"}, "MDA-MB-231 xenograft": {"test_system": "MDA-MB-231 xenograft", "assay": "Xenograft therapeutic study in mice", "type": "in vivo, mouse", "conditions": "180 mg/kg orally, 10 doses, 15 days of treatment, nude mice", "method_in_brief": "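Eight-week-old female nude mice received 7 million MDA-MB-231 cells subcutaneously. After 3 d they were randomised at ~58 mm³ tumours. Dosing was oral, 180 mg/kg (12 mg/mL, 10% DMSO, pH 4) or vehicle, 10 doses over 14 d. Tumours measured by caliper every 2 d; volume = 0.523 × length × width².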"}, "[9]": {"test_system": "phosphorylated ERK in MDA-MB-231 xenograft", "assay": "Pharmacodynamic study using MDA-MB-231 cells", "type": "in vivo, mouse", "conditions": "30 mg/kg IP once per day for 6 d, vs vehicle", "method_in_brief": "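Eight-week-old athymic nude mice received 8 million MDA-MB-231 cells subcutaneously. After 4 d they were grouped at ~128 mm³ tumours and dosed IP once daily for 6 d with 30 mg/kg in 5% DMSO HBSS pH 4, or with that vehicle. Tumours were then analysed for phosphorylated ERK.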"}, "KP^f/fC mice": {"test_system": "KP^f/fC mice", "assay": "Toxicity in KP^f/fC mouse study", "type": "in vivo", "conditions": "30 mg/kg IP once daily"}, "wild-type mice": {"test_system": "wild-type mice", "assay": "Toxicity and body weight in wild-type mice", "type": "in vivo, mouse", "conditions": "individual mice"}, "[10]": {"assay": "KC mouse weights on study", "type": "in vivo", "conditions": "individual mice"}}, "note": "Several values for one entry are separate records, joined by “and”; a condition that tells them apart may be missing. Equal entries are not always repeated.", "data": [{"smiles": "NC1(C(=O)NCCCn2cc(-c3ccc(OC(F)(F)F)cc3)c3cc(CN4CCN(Cc5c(Cl)cccc5Cl)CC4)ccc32)CCNCC1", "note": "[compound 3144, 4-amino-N-(3-(5-((4-(2,6-dichlorobenzyl)piperazin-1-yl)methyl)-3-(4-(trifluoromethoxy)phenyl)-1H-indol-1-yl)propyl)piperidine-4-carboxamide]", "values": [{"measurement": "binding by MST", "setting": "KRAS^G12D-GppNHp", "result": "detected binding"}, {"measurement": "affinity for the GDP complex", "setting": "GDP complex of KRAS^G12D", "result": "reduced affinity"}, {"measurement": "binding affinity to D38A mutant", "setting": "KRAS^G12D D38A", "result": "reduced binding affinity"}, {"measurement": "binding affinity to I36N mutant", "setting": "KRAS^G12D I36N", "result": "reduced binding affinity"}, {"measurement": "binding by MST", "setting": "KRAS^wt", "result": "detected binding"}, {"measurement": "binding by MST", "setting": "HRAS^wt", "result": "detected binding"}, {"measurement": "binding by MST", "setting": "NRAS^wt", "result": "detected binding"}, {"measurement": "concentration up to which cells were resistant", "setting": "DLD-1 cells; DLD-1 (KRAS^G13D), high cell density, no RAS knockdown", "result": "> 20", "unit": "µM"}, {"measurement": "effect of combined HRAS, NRAS and KRAS knockdown on compound lethality", "setting": "DLD-1 cells; si-panRAS vs non-targeting siRNA, CellTiter-Glo", "result": "sensitization"}, {"measurement": "concentrations showing lethality", "setting": "[1]; BRAF^V600E-CAAX-expressing MEFs", "result": "≥ 20", "unit": "µM"}, {"measurement": "sensitivity after Kras excision and BRAF^V600E-CAAX introduction", "setting": "[1]; compared with Kras^lox/lox MEFs", "result": "resistance"}, {"measurement": "concentrations not reducing the number of MEFs below the starting number", "setting": "[2]", "result": "below 3 μM"}, {"measurement": "caspase activity", "setting": "HT-1080 cells", "result": "induced caspase activity to a similar level as staurosporine"}, {"measurement": "lethality upon overexpression of activated alleles of PI3K and/or BRAF", "setting": "[3]", "result": "reduced"}, {"measurement": "spheroid size", "setting": "[4]", "result": "decreased in size in a dose-dependent manner"}, {"measurement": "pERK and pAKT abundance", "setting": "[5]", "result": "more resistant"}, {"measurement": "stability in liver microsomes", "setting": "[6]", "result": "relatively stable"}, {"measurement": "stability in liver microsomes", "setting": "[7]", "result": "relatively stable"}, {"measurement": "Tlast", "setting": "[8]; IP, male C57BL/6 mice", "result": 12, "unit": "h"}, {"measurement": "Tlast", "setting": "[8]; IV, male C57BL/6 mice", "result": 12, "unit": "h"}, {"measurement": "HL_Lambda_z", "setting": "[8]; PO, male C57BL/6 mice", "result": ">12", "unit": "h"}, {"measurement": "Tlast", "setting": "[8]; PO, male C57BL/6 mice", "result": 12, "unit": "h"}, {"measurement": "AUC(0-inf)", "setting": "[8]; male, C57BL/6, mouse, po", "result": 5650, "unit": "ng·h/mL"}, {"measurement": "tumor growth", "setting": "MDA-MB-231 xenograft", "result": "inhibition of tumor growth"}, {"measurement": "tumor pERK levels", "setting": "[9]", "result": "somewhat decreased"}, {"measurement": "toxicity", "setting": "KP^f/fC mice", "result": "Toxicity was observed"}, {"measurement": "WT mouse weights", "setting": "wild-type mice; day 1 on study", "result": "21.36 and 20.39 and 22.08 and 23.6 and 25"}, {"measurement": "WT mouse weights", "setting": "wild-type mice; day 2 on study", "result": "20 and 18.8 and 20.6 and 22.7 and 23.38"}, {"measurement": "WT mouse weights", "setting": "wild-type mice; day 3 on study", "result": "20 and 18.4 and 20.1 and 21.87 and 22.16"}, {"measurement": "WT mouse weights", "setting": "wild-type mice; day 4 on study", "result": "20.77 and 17.4 and 19 and 21.08 and 23"}, {"measurement": "WT mouse weights", "setting": "wild-type mice; day 5 on study", "result": "20.78 and 17.27 and 18.6 and 21.4 and 22.18"}, {"measurement": "KC mouse weights", "setting": "[10]; day 1 on study", "result": "33 and 30.5 and 30.7 and 33.5 and 35.8"}, {"measurement": "KC mouse weights", "setting": "[10]; day 2 on study", "result": "32.2 and 28.1 and 27.8 and 33.5 and 34.5"}, {"measurement": "KC mouse weights", "setting": "[10]; day 3 on study", "result": "29.9 and 24.84 and 32 and 26.86"}, {"measurement": "KC mouse weights", "setting": "[10]; day 4 on study", "result": "28.8 and 23.6 and 30.5"}, {"measurement": "KC mouse weights", "setting": "[10]; day 5 on study", "result": "28.5 and 30.2"}]}]}
